Assay results from ChEMBL document CHEMBL1154620, “Total synthesis and antiproliferative activity screening of (+/-)-aplicyanins A, B and E and related analogues” (2009).
Active and inactive are the calls of the source. The calls are words filed in the database; no cut-off is given here.

Columns and labels:
Format in all cases: functional
A549 = assay: Cytotoxicity against human A549 cells after 72 hrs by SRB assay
Outline: (§1)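 Cells seeded at 5 × 10³/well and grown 24 h; one plate per line fixed at this point as T_z reference. Exposure to vehicle or compound for a further 72 h. Wash in PBS, fix 15 min in 1% glutaraldehyde, stain 30 min at rt with 0.4% SRB, rinse in 1% acetic acid, extract into 10 mM trizma base, read A490. NCI algorithm; GI50 interpolated from dose curves.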

MDA-MB-231 = assay: Cytotoxicity against human MDA-MB-231 cells after 72 hrs by SRB assay; outline: as §1
HT-29 = assay: Cytotoxicity against human HT-29 cells after 72 hrs by SRB assay; outline: as §1

## CC(=O)/N=C1\NCCC(c2cn(C)c3cc(Br)ccc23)N1 (racemic)
A549; A549, 72 h
  GI50: 6.3 µM
MDA-MB-231; MDA-MB-231, 72 h
  GI50: 8.02 µM
HT-29; HT-29, 72 h
  GI50: 4.3 µM

## Cn1cc(C2CCN=C(N)N2)c2ccccc21 (racemic)
A549; A549, 72 h
  GI50: 2.67 µM
MDA-MB-231; MDA-MB-231, 72 h
  GI50: 1.71 µM
HT-29; HT-29, 72 h
  GI50: 4.29 µM

## Cn1cc(C2CCN=C(N)N2)c2ccc(Br)cc21 (racemic)
A549; A549, 72 h
  GI50: 9.11 µM
MDA-MB-231; MDA-MB-231, 72 h
  GI50: 8.79 µM
HT-29; HT-29, 72 h
  GI50: 4.56 µM

## Cn1cc(C2CCN=C(N)N2)c2cc(Br)ccc21 (racemic)
A549
  GI50: inactive
MDA-MB-231; MDA-MB-231, 72 h
  GI50: 25.7 µM
HT-29; HT-29, 72 h
  GI50: 13.7 µM

## Cn1cc(C2CC(=O)N=C(N)N2)c2ccc(Br)cc21 (racemic)
A549
  GI50: inactive
MDA-MB-231; MDA-MB-231, 72 h
  GI50: 2.86 µM
HT-29
  GI50: inactive

## NC1=NCCC(c2c[nH]c3cc(Br)ccc23)N1 (racemic)
A549
  GI50: inactive
MDA-MB-231; MDA-MB-231, 72 h
  GI50: 19.1 µM
HT-29; HT-29, 72 h
  GI50: 21.1 µM

## CC(=O)/N=C1\NCCC(c2c[nH]c3cc(Br)ccc23)N1 (racemic)
A549; A549, 72 h
  GI50: 6.86 µM
MDA-MB-231; MDA-MB-231, 72 h
  GI50: 5.67 µM
HT-29; HT-29, 72 h
  GI50: 2.12 µM

## CC(=O)/N=C1\NCCC(c2cn(C)c3ccccc23)N1 (racemic)
A549; A549, 72 h
  GI50: 10.7 µM
MDA-MB-231; MDA-MB-231, 72 h
  GI50: 14.4 µM
HT-29; HT-29, 72 h
  GI50: 7.4 µM

## CC(=O)/N=C1\NCCC(c2cn(C)c3ccc(Br)cc23)N1 (racemic)
A549; A549, 72 h
  GI50: 0.43 µM
MDA-MB-231; MDA-MB-231, 72 h
  GI50: 0.94 µM
HT-29; HT-29, 72 h
  GI50: 0.31 µM

## COn1cc(C2CC(=O)N=C(N)N2)c2cc(Br)c(Br)cc21 (racemic)
A549
  GI50: inactive
MDA-MB-231
  GI50: inactive
HT-29
  GI50: inactive

## COn1cc(C2CC(=O)N=C(N)N2)c2ccccc21 (racemic)
A549
  GI50: inactive
MDA-MB-231
  GI50: inactive
HT-29
  GI50: inactive

## COn1cc(C2CCN=C(N)N2)c2ccccc21 (racemic)
A549
  GI50: inactive
MDA-MB-231
  GI50: inactive
HT-29
  GI50: inactive

## Cn1cc(C2CC(=O)N=C(N)N2)c2cc(Br)ccc21 (racemic)
A549
  GI50: inactive
MDA-MB-231
  GI50: inactive
HT-29
  GI50: inactive

## Cn1cc(C2CC(=O)N=C(N)N2)c2ccccc21 (racemic)
A549
  GI50: inactive
MDA-MB-231
  GI50: inactive
HT-29
  GI50: inactive

## NC1=NC(=O)CC(c2c[nH]c3cc(Br)ccc23)N1 (racemic)
A549
  GI50: inactive
MDA-MB-231
  GI50: inactive
HT-29
  GI50: inactive

## NC1=NC(=O)CC(c2c[nH]c3ccc(Br)cc23)N1 (racemic)
A549
  GI50: inactive
MDA-MB-231
  GI50: inactive
HT-29
  GI50: inactive

## NC1=NCCC(c2c[nH]c3cc(Br)c(Br)cc23)N1 (racemic)
A549
  GI50: inactive
MDA-MB-231
  GI50: inactive
HT-29
  GI50: inactive

## NC1=NCCC(c2c[nH]c3ccc(Br)cc23)N1 (racemic) [APLICYANIN A]
A549; A549, 72 h
  GI50: 0.27 µM
MDA-MB-231; MDA-MB-231, 72 h
  GI50: 0.27 µM
HT-29; HT-29, 72 h
  GI50: 0.11 µM

## CC(=O)/N=C1\NCCC(c2c[nH]c3ccc(Br)cc23)N1 (racemic) [APLICYANIN B]
A549; A549, 72 h
  GI50: 0.51 µM
MDA-MB-231; MDA-MB-231, 72 h
  GI50: 0.98 µM
HT-29; HT-29, 72 h
  GI50: 0.33 µM

## COn1cc(C2CCN=C(N)N2)c2cc(Br)c(Br)cc21 (racemic) [APLICYANIN E]
A549
  GI50: inactive
MDA-MB-231; MDA-MB-231, 72 h
  GI50: 10.9 µM
HT-29
  GI50: inactive
